Usually IC50 stands for the point on the concentration scale where inhibition reaches its midpoint.

Data on 8 molecules can be found in ChEMBL document CHEMBL2311303, “Synthesis and anticancer activity of a novel series of 9-O-substituted berberine derivatives: a lipophilic substitute role” (Bioorg Med Chem Lett, 2013).

Assay [1] relates to HT-29. Kind of assay: Cytotoxicity against human HT-29 cells after 24 hrs by MTT assay. The class given is functional, cell-based. The note with it: HT-29, 24 h. (In general: Formazan colour is commonly taken as a measure of viable cells.)
For assay [2], the system named is HepG2. Kind of assay: Cytotoxicity against human HepG2 cells after 48 hrs by MTT assay. Format: functional, cell-based. The following applies: HepG2, 48 h.
Assay [3] has as its system HepG2. Kind of assay: Cytotoxicity against human HepG2 cells after 24 hrs by MTT assay. Format: functional, cell-based. The following applies: HepG2, 24 h.
Assay [4] concerns HT-29. In words: Cytotoxicity against human HT-29 cells after 48 hrs by MTT assay. Format: functional, cell-based. The note with it: HT-29, 48 h.
Assay [5] in a line: Cytotoxicity against mouse BNL-CL2 cells at 10 uM after 48 hrs by MTT assay. Format: functional.
Assay [6] relates to HepG2. In words: Induction of apoptosis in human HepG2 cells assessed as viable cells at 0.5 uM after 24 hrs using annexin-V/FITC/propidium iodide staining by flow cytometry analysis (reference value: 94.29%). The class given is functional. The following applies: HepG2, 24 h, read-out: Activity. The gist of the method:
(§1)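 HepG2 cells exposed for 24 h to 0.25, 0.5 or 1.0 µM, with vehicle alone as control. Cells then double-stained with annexin V-FITC/PI and analysed by flow cytometry. Quadrant read-out: annexin V-positive/PI-negative cells counted as early apoptotic.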

Assay [7] concerns HepG2. Kind of assay: Induction of apoptosis in human HepG2 cells assessed as viable cells at 1 uM after 24 hrs using annexin-V/FITC/propidium iodide staining by flow cytometry analysis (reference value: 94.29%). The following applies: HepG2, 24 h, read-out: Activity. The class given is functional. In outline:
as §1

The test system of assay [8] is HepG2. In words: Cytotoxicity against human HepG2 cells by MTT assay. The class given is functional, cell-based. The following applies: TDE = time-dependent effect. In outline: (§2)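 HepG2 cells exposed to a range of concentrations for 24, 48 and 72 h. Viability then read by MTT. Data are means ± SD of at least three replicates from three independent experiments.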

Assay [9] has as its system HepG2. Kind of assay: Cytotoxicity against human HepG2 cells after 24 to 72 hrs by MTT assay. Format: functional, cell-based. In outline:
as §2

Assay [10] deals with HepG2. In words: Induction of apoptosis in human HepG2 cells assessed as early apoptotic cells at 1 uM after 24 hrs using annexin-V/FITC/propidium iodide staining by flow cytometry analysis (reference value: 2.05%). Format: functional. In outline:
as §1

Assay [11] relates to HepG2. In words: Induction of apoptosis in human HepG2 cells assessed as late apoptotic cells at 0.25 uM after 24 hrs using annexin-V/FITC/propidium iodide staining by flow cytometry analysis (reference value: 3.16%). Format: functional. In outline:
as §1
A general note: A flow cytometer gives signals particle by particle.

The test system of assay [12] is HepG2. Kind of assay: Induction of apoptosis in human HepG2 cells assessed as viable cells at 0.25 uM after 24 hrs using annexin-V/FITC/propidium iodide staining by flow cytometry analysis (reference value: 94.29%). Format: functional. The note with it: HepG2, 24 h, read-out: Activity. In outline: as §1
Assay [13] deals with HepG2. Kind of assay: Induction of apoptosis in human HepG2 cells assessed as necrotic cells at 0.5 uM after 24 hrs using annexin-V/FITC/propidium iodide staining by flow cytometry analysis (reference value: 0.51%). The class given is functional. In outline: as §1
Assay [14] concerns HepG2. Kind of assay: Induction of apoptosis in human HepG2 cells assessed as morphological changes at 0.5 to 1 uM after 24 hrs using Hoechst 33258 staining by fluorescence microscopic analysis. The class given is functional, cell-based. In outline:
(§3)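 HepG2 cells left untreated or exposed for 24 h, at 20 µM or at 0.5 or 1.0 µM depending on compound. Cells then stained with Hoechst 33258 and nuclear morphology examined by fluorescence microscopy at ×400.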

For assay [15], the system named is HepG2. Kind of assay: Induction of apoptosis in human HepG2 cells assessed as necrotic cells at 1 uM after 24 hrs using annexin-V/FITC/propidium iodide staining by flow cytometry analysis (reference value: 0.51%). Format: functional. In outline:
as §1

Assay [16] has as its system HepG2. Kind of assay: Induction of apoptosis in human HepG2 cells assessed as early apoptotic cells at 0.5 uM after 24 hrs using annexin-V/FITC/propidium iodide staining by flow cytometry analysis (reference value: 2.05%). Format: functional. The gist of the method:
as §1

Assay [17] deals with HepG2. Kind of assay: Ratio of berberine IC50 to compound IC50 for human HepG2 cells. Format: functional.
In assay [18] the test system is HepG2. In words: Induction of apoptosis in human HepG2 cells assessed as late apoptotic cells at 1 uM after 24 hrs using annexin-V/FITC/propidium iodide staining by flow cytometry analysis (reference value: 3.16%). Format: functional. The gist of the method:
as §1

The test system of assay [19] is HepG2. Kind of assay: Induction of apoptosis in human HepG2 cells assessed as necrotic cells at 0.25 uM after 24 hrs using annexin-V/FITC/propidium iodide staining by flow cytometry analysis (reference value: 0.51%). The class given is functional. The gist of the method:
as §1

The test system of assay [20] is HepG2. In words: Induction of apoptosis in human HepG2 cells assessed as late apoptotic cells at 0.5 uM after 24 hrs using annexin-V/FITC/propidium iodide staining by flow cytometry analysis (reference value: 3.16%). The class given is functional. The gist of the method: as §1
Assay [21] has as its system HepG2. Kind of assay: Induction of apoptosis in human HepG2 cells assessed as early apoptotic cells at 0.25 uM after 24 hrs using annexin-V/FITC/propidium iodide staining by flow cytometry analysis (reference value: 2.05%). Format: functional. In outline:
as §1

In assay [22] the test system is HepG2. Kind of assay: Induction of apoptosis in human HepG2 cells assessed as morphological changes at 20 uM after 24 hrs using Hoechst 33258 staining by fluorescence microscopic analysis. Format: functional, cell-based. In outline: as §3

Active and inactive are the calls of the source. No cut-off for these calls is given here.

`CCCCCCCCOc1c(OC)ccc2cc3[n+](cc12)CCc1cc2c(cc1-3)OCO2`: the 50% inhibitory concentration (IC50) in the assay on HT-29 [1] was 480 nM; in the assay on HepG2 [2], 100 nM; with HepG2 [3], 190 nM; in the assay with HT-29 [4], 80 nM.

Take `COc1ccc2cc3[n+](cc2c1OCC=C(C)C)CCc1cc2c(cc1-3)OCO2`: the IC50 in the assay with HT-29 [1] turned out to be 10800 nM; with HepG2 [2], 3170 nM; with HepG2 [3] it was 4670 nM; with HT-29 [4], 1750 nM.

With `CCCCCCCCCCCCOc1c(OC)ccc2cc3[n+](cc12)CCc1cc2c(cc1-3)OCO2.[Br-]`, the Activity in assay [5] is listed as below 20%. Also, the IC50 in the assay on HT-29 [1] worked out at 930 nM; in the assay on HepG2 [2] it was 100 nM; with HepG2 [3], 260 nM; with HT-29 [4], 280 nM.

Regarding `COc1ccc2cc3[n+](cc2c1OC/C=C(\C)CC/C=C(\C)CCC=C(C)C)CCc1cc2c(cc1-3)OCO2.[Br-]`, the viability at 0.5 µM with HepG2 [6] amounted to 71.4%. The viability at 1 µM in the assay on HepG2 [7] was found to be 69.2%. In addition, the Activity in [5] was below 20%; in the assay with HepG2 [8], “tde”; in the assay on HepG2 [9], “Dose-dependent effect”; in the assay with HepG2 [10], 2.39%; in the assay on HepG2 [11] it was 3.2%; with HepG2 [13], 2.48%. In addition, the Activity came to 17.08% with HepG2 [15]; 8.71% in the assay on HepG2 [16]; 11.28% in the assay with HepG2 [18]; 3.73% in the assay with HepG2 [19]; 17.4% with HepG2 [20]; 1.66% in the assay on HepG2 [21]. Further, the half-inhibitory concentration (IC50) with HT-29 [1] stood at 1820 nM; in the assay on HepG2 [2] it was 80 nM; in the assay with HepG2 [3] it was 210 nM; in the assay on HT-29 [4] it was 270 nM. The viability at 0.25 µM in the assay on HepG2 [12] came out at 91.4%. For the same molecule, the outcome with HepG2 [14] was Active. The “Ratio IC50” value in the assay with HepG2 [17] was 104.

Consider `COc1ccc2cc3[n+](cc2c1OC/C=C(\C)CCC=C(C)C)CCc1cc2c(cc1-3)OCO2`, for which the IC50 in the assay with HT-29 [1] worked out at 1210 nM; in the assay with HepG2 [2] it was 170 nM; in the assay with HepG2 [3], 210 nM; in the assay with HT-29 [4] it was 140 nM.

Consider `CCCCOc1c(OC)ccc2cc3[n+](cc12)CCc1cc2c(cc1-3)OCO2`, for which the IC50 was 4410 nM in the assay with HT-29 [1], 970 nM in the assay with HepG2 [2], 1810 nM with HepG2 [3] and 870 nM with HT-29 [4].

`COc1ccc2cc3[n+](cc2c1O)CCc1cc2c(cc1-3)OCO2` [BERBERRUBINE CHLORIDE]: the IC50 in the assay on HT-29 [1], with HepG2 [2], in the assay with HepG2 [3] and in the assay on HT-29 [4] was above 50000 nM throughout.

With `COc1ccc2cc3[n+](cc2c1OC)CCc1cc2c(cc1-3)OCO2.[Cl-]` [BERBERINE CHLORIDE], in the assay on HepG2 [6], the viability at 0.5 µM worked out at 90%. Besides, the viability at 1 µM with HepG2 [7] is 88.8%. For the same molecule, the IC50 in the assay on HT-29 [1] was above 20000 nM; in the assay on HepG2 [2], 8320 nM; in the assay with HepG2 [3], 11200 nM; with HT-29 [4], 8450 nM. For the same molecule, the Activity in the assay with HepG2 [10] came out at 3.77%; in the assay on HepG2 [11], 6.4%; with HepG2 [13] it was 1.17%; with HepG2 [15], 1.88%; with HepG2 [16], 4.39%; in the assay on HepG2 [18] it was 5.51%. The results for the Activity in the assay with HepG2 [19], with HepG2 [20] and with HepG2 [21] were 0.84%, 4.49% and 2.99%, respectively. Moreover, the viability at 0.25 µM in the assay on HepG2 [12] was found to be 89.8%. For the same molecule, in the assay on HepG2 [22], the outcome was Active.
